# High-throughput results from PubChem BioAssay.
# Rows were chosen to be rich in hits. Some 1.3% of all compounds tested hit in one or more screens of this group.
# ERp5 inh – inhibitors of human ERp5 | inhibition, % at 9.99 µM | AID 651711 | Q15084 | ERp5 insulin aggregation, absorbance 650 nm, 90 min | 0.05% of 350,000 active;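 active means mean replicate inhibition above about 25%, with every replicate also reaching it, limit read from the data, passing the limit was not always enough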
# MLL AF4-AF9 inh – blocks AF4 peptide binding to human AF9. AID 651704. 0.47% of 350,000 active. P42568. AlphaScreen, biotin-AF4 peptide binding to FLAG-AF9. inhibition, % at 10 µM;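 active means every replicate reaching a set inhibition limit, whatever the replicate mean, cut at about 25% in these data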
# SIRT5 inh – blocks human SIRT5 desuccinylation of peptide; Q9NXA8; Purified SirT5, succinyl-peptide AMC, trypsin-coupled fluorescence; inhibition, % at 15 µM; 1.1% of 330,000 active; in the data active means inhibition above about 15%
# PDI inh – inhibitors of human protein disulfide isomerase; inhibition, % at 10 µM; AID 588391; 0.052% of 350,000 active; P07237; PDI insulin aggregation turbidity, A650, 90 min;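 active means mean inhibition across replicates of 30% or more, whatever share of single replicates reach that level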
# Target sequence (P07237 whole entry, looked up): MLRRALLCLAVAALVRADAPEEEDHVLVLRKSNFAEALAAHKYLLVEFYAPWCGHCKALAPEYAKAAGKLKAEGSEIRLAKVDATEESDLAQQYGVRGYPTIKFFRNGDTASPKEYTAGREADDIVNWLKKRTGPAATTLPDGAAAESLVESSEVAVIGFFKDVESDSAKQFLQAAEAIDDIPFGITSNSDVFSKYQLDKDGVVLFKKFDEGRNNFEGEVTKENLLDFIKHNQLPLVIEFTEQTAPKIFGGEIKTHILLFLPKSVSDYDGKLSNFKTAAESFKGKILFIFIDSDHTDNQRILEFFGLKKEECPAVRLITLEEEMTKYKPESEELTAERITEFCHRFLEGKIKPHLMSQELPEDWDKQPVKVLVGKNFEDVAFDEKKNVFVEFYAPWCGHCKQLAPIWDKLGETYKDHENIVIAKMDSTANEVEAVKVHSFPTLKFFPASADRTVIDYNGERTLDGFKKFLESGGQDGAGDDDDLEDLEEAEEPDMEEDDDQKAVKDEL
# FN deposition inh – fibronectin deposition inhibition | AH1F fibroblasts, Alexa488-fibronectin deposition fluorescence, overnight | inhibition, % at 12.6 µM | 0.086% of 350,000 active | AID 743247;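 active means mean inhibition across replicates of 30% or more, regardless of how many single replicates reach that level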
#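 Material: AH1F fibroblast monolayer depositing Alexa488-labelled fibronectin into matrix / Amount: 10000 AH1F cells per well / Signal: fluorescence 485/525 nm / Medium: DMEM, 2% serum / Compound: single dose, pinned / Incubation: 1 h cell adhesion before compound, then overnight fibronectin incubation / Reagent: Alexa488-FN, 24 nM final / Read-out: inhibition of fibronectin deposition signal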
# Numbers stand for hits; 0 = inactive; ? = inconclusive; - = not tested or not shown.
SMILES,ERp5 inh,MLL AF4-AF9 inh,SIRT5 inh,PDI inh,FN deposition inh
COC(=O)c1ccc(Nc2c([N+](=O)[O-])ccc3nonc23)cc1,0,0,0,0,0
COc1cc(/C=N/N2CCN(Cc3ccc(Cl)cc3)CC2)cc(Br)c1O,0,0,18.4,0,0
CO[C@H]1CN(C)C(=O)c2ccc(NC(=O)C3CCCC3)cc2OC[C@@H](C)N(CCC(F)(F)F)C[C@H]1C,0,28.3,0,-,0
CCN1C[C@@H]2[C@@H]3C(=O)N(Cc4ccccc4)C(=O)[C@@H]3[C@](Cc3ccccc3)(C1=O)N2C(=O)c1ccc(C)cc1,0,0,17,0,0
Cc1nnc(SCC(=O)NCc2ccccc2Cl)[nH]c1=O,0,34.0,0,0,0
CN(C)c1ccc(/C=C(\C#N)c2ccccc2)cc1,-,-,-,0,-
CC[C@H](C)[C@H](NC(N)=O)C(=O)NNC(=O)c1ccc(COc2cccc3cccnc23)cc1,0,35,0,0,0
COc1ccc(/C=N/NC(=S)Nc2ccccc2)cc1COc1ccc(F)cc1F,-,-,-,0,0
Cc1nc2c(-c3ccccc3)c(C)[nH]n2c(=O)c1Cc1ccccc1,0,0,0,0,-
COC1=C(Nc2ccccc2)C(=O)c2ccccc2C1=O,-,-,-,0,-
O=C(Nc1ccncc1)C1CCN(S(=O)(=O)c2cccc(C(F)(F)F)c2)CC1,27,0,0,0,0
CC(C)(C)Nc1scc(-c2ccccc2)[n+]1-c1ccccc1,0,28.2,0,0,0
C[C@@H]1CCCCO[C@@H](CN(C)CC2CC2)[C@H](C)CN([C@@H](C)CO)C(=O)c2cc(NC(=O)Nc3ccc4c(c3)OCO4)ccc2O1,0,?,0,-,0
CCOc1ccc(C=NNc2ccc(S(=O)(=O)Nc3ccccc3C(=O)O)cc2[N+](=O)[O-])cc1OC,-,-,-,0,-
COc1ccc(C(C)C)cc1S(=O)(=O)NCC1CCCO1 (stereo unspecified),0,0,15,0,0
O=C(CNC(=O)C1COc2ccccc2O1)N/N=C\c1ccc(Br)cc1 (stereo unspecified),0,0,22.7,0,0
Cc1ccc(-c2nc3c(Cl)cc(C(F)(F)F)cn3c2Cc2cccc(F)c2)cc1,0,0,22,-,0
COC(=O)c1cc(S(=O)(=O)NCc2ccccc2OC)cn1C,0,0,0,0,0
Cc1ccc2nc(SCC(=O)N(CC(C)C)c3c(N)n(Cc4ccccc4)c(=O)[nH]c3=O)[nH]c2c1,0,27.3,0,0,0
OCC#Cc1ncc(C(F)(F)F)cc1Cl,0,0,0,0,0
CCN(CC)CC(C)(C)C(=O)/C=C/c1ccc(/C=C/C(=O)C(C)(C)CN(CC)CC)cc1,0,0,0,0,45.7
COC(=O)/C(=C/N(C)C)C(=O)N1CCN(c2ccc(Cl)c(Cl)c2)CC1,0,0,0,0,0
CC(=O)N1c2ccc(S(=O)(=O)N3CCCC(C(=O)NCc4ccccc4Cl)C3)cc2CC1C (stereo unspecified),0,0,0,0,0
CS(=O)(=O)N1CC(=O)N2[C@H](CO)[C@H](c3ccc(C#CCC4CCCC4)cc3)[C@H]2C1,0,0,0,-,0
CN1CCN(CCCC(=O)c2ccc(F)cc2)CC1,-,-,-,0,0
CCC1CN(C(=O)N2CCC(C(=O)Nc3ccccc3F)CC2)c2ccccc2O1 (stereo unspecified),0,0,19,0,0
COc1cc(/C=N/OCC(=O)Nc2cc(C)on2)ccc1OCc1ccccc1,0,?,28.0,0,0
CN(CCc1ccccc1)C(=O)c1ccc(NC(=O)Cc2ccc(NC(=O)C3CCN(C(=O)c4ccccc4)CC3)cc2)cc1,0,31.1,0,0,0
CC(=O)N1CCCCN2[C@@H](CO)[C@H](c3ccc(Br)cc3)[C@@H]2C1,0,0,17,-,-
